The text below walks through data of ChEMBL document CHEMBL2434876, “Design, synthesis and biological evaluation of 2-substituted quinolines as potential antileishmanial agents” (Eur J Med Chem, 2013).

Series [1] in a line: Volume of distribution at steady state in Swiss Albino mouse at 10 mg/kg, iv by LC-MS/MS analysis. The series is classed as ADME, organism-based. On the set-up: dose 10 mg/kg, route intravenous. The note with it: in vivo, read-out: Vdss. The gist of the method:
(§1)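 Male Swiss Albino mice, 8-12 weeks, 30-40 g, fasted 4 h pre-dose and fed 4 h post-dose. Parallel groups: 10 mg/kg IV tail-vein bolus or 50 mg/kg oral gavage. Sparse sampling, 3 mice per time point, from 0.083 (IV only) to 24 h. K2EDTA plasma analysed by LC-MS/MS (calibration 1–1000 ng/mL). Non-compartmental parameters; bioavailability from dose-normalized AUC ratio versus IV.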

Series [2] is described as follows: Plasma clearance in Swiss Albino mouse at 10 mg/kg, iv by LC-MS/MS analysis. The series is classed as ADME, organism-based. More on the design: dose 10 mg/kg, route intravenous. The gist of the method: as §1
A short description of series [3]: Elimination half life in Swiss Albino mouse at 10 mg/kg, iv by LC-MS/MS analysis. The series is classed as ADME, organism-based. More on the design: dose 10 mg/kg, route intravenous. Conditions: in vivo, read-out: beta t1/2 (converted). The gist of the method:
as §1

Series [4] is described as follows: AUC (infinity) in Swiss Albino mouse at 10 mg/kg, iv by LC-MS/MS analysis. Type of series: ADME, organism-based. On the set-up: time infinity, dose 10 mg/kg, route intravenous. Conditions: plasma. The gist of the method:
as §1

Series [5] in a line: AUClast in Swiss Albino mouse at 10 mg/kg, iv by LC-MS/MS analysis. Conditions: plasma. Type of series: ADME, organism-based. On the set-up: time 0 - last, dose 10 mg/kg, route intravenous. The gist of the method: as §1
The nature of series [6]: AUClast in Swiss Albino mouse at 50 mg/kg, po by LC-MS/MS analysis. Type of series: ADME, organism-based. Conditions: plasma. On the set-up: time 0 - last, dose 50 mg/kg, route oral. The gist of the method: as §1
Series [7] in a line: Cmax in Swiss Albino mouse at 50 mg/kg, po by LC-MS/MS analysis. The series is classed as ADME, organism-based. More on the design: dose 50 mg/kg, route oral. The note with it: in vivo. The gist of the method:
as §1

The nature of series [8]: Cmax in Swiss Albino mouse at 10 mg/kg, iv by LC-MS/MS analysis. The series is classed as ADME, organism-based. On the set-up: dose 10 mg/kg, route intravenous. The note with it: in vivo. The gist of the method:
as §1

Series [9] can be described thus: Tmax in Swiss Albino mouse at 50 mg/kg, po by LC-MS/MS analysis. The series is classed as ADME, organism-based. On the set-up: dose 50 mg/kg, route oral. The note with it: in vivo. The gist of the method: as §1
Series [10] in a line: Tmax in Swiss Albino mouse at 10 mg/kg, iv by LC-MS/MS analysis. The series is classed as ADME, organism-based. More on the design: dose 10 mg/kg, route intravenous. The note with it: in vivo. The gist of the method: as §1
The nature of series [11]: Metabolic stability in whole blood (unknown origin). The series is classed as ADME, tissue-based.
Series [12] is described as follows: Metabolic stability in plasma (unknown origin). The series is classed as ADME, cell-free.
For series [13], the system named is Leishmania donovani. In words: Antileishmanial activity against Leishmania donovani MHOM/IN/80/Dd8 amastigotes infected in golden hamster assessed as parasite growth inhibition at 50 mg/kg, ip bid for 5 days measured on day 7 by Giemsa staining assay. Type of series: functional. The note with it: MHOM/IN/80/Dd8, ip, route intraperitoneal, read-out: GI. The gist of the method: (§2)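 Inbred golden hamsters, 40-45 g, infected intracardially with 1 x 10^7 L. donovani amastigotes. Animals with +1 spleen biopsy grade (5-15 amastigotes/100 nuclei) were randomized, 5-6 per group. Dosing in distilled water/PBS began 48 h after biopsy and ran 5 consecutive days. Post-treatment spleen biopsy on day 7, Giemsa count; percent inhibition corrected for initial count and untreated-control increase.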

Series [14] concerns Leishmania donovani. In words: Antileishmanial activity against Leishmania donovani MHOM/IN/80/Dd8 amastigotes infected in golden hamster assessed as parasite growth inhibition at 50 mg/kg, ip qd for 5 days measured on day 7 by Giemsa staining assay. The series is classed as functional. The note with it: MHOM/IN/80/Dd8, ip, route intraperitoneal, read-out: GI. The gist of the method:
as §2

Series [15] in a line: Oral bioavailability in Swiss Albino mouse at 50 mg/kg by LC-MS/MS analysis. The series is classed as ADME, organism-based. Conditions: in vivo. The gist of the method: as §1
Series [16] is described as follows: Drug metabolism in hamster liver microsomes at 1 uM after 30 mins by LC-MS/MS analysis. The series is classed as ADME, Microsome. The note with it: cricetinae, read-out: Drug metabolism. The gist of the method:
(§3)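 Liver microsomes (1 mg/mL protein) in sodium phosphate buffer pH 7.4 with 5 mM NADPH, preincubated 10 min at 37°C. Test compound taken from a 200 µM acetonitrile:DMSO (96:4) stock. Samples analysed by LC/MS/MS as analyte/internal standard peak-area ratio. Percent metabolized at 30 min relative to 0 min; NADPH-free controls run in parallel.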
A general note: Microsomes from liver hold many membrane-bound enzymes, among them those of drug oxidation.

A short description of series [17]: Drug metabolism in human liver microsomes at 1 uM after 30 mins by LC-MS/MS analysis. The series is classed as ADME, Microsome. Conditions: read-out: Drug metabolism. The gist of the method:
as §3

A short description of series [18]: Drug metabolism in mouse liver microsomes at 1 uM after 30 mins by LC-MS/MS analysis. The note with it: read-out: Drug metabolism. Type of series: ADME, Microsome. The gist of the method:
as §3

Series [19] can be described thus: Selectivity index, ratio of CC50 for African green monkey Vero cells to IC50 for Leishmania donovani MHOM/IN/80/Dd8 amastigotes. Type of series: functional. The gist of the method:
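Selectivity index is Vero CC50 divided by IC50 against intracellular L. donovani amastigotes in J774A.1 cells, each measured over 72 h.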

Series [20] is described as follows: Cytotoxicity against African green monkey Vero cells after 72 hrs by MTT assay. The note with it: chlorocebus sabaeus. The series is classed as cell-based. The gist of the method: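 Exponentially growing Vero cells (1 x 10^5/well) exposed 72 h at 37°C, 5% CO2, to 7-point threefold dilutions from 400 µM (DMSO stocks diluted in medium), with DMSO vehicle controls. MTT added for 2 h, formazan dissolved in DMSO, absorbance read at 544 nm. CC50 is the concentration halving viability versus medium-only cells; mean of two independent experiments.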
In general terms: Formazan colour is commonly taken as a measure of viable cells.

The test system of series [21] is Leishmania donovani. In words: Antileishmanial activity against Leishmania donovani MHOM/IN/80/Dd8 amastigotes infected in mouse J774A1 cells assessed as parasite growth inhibition after 72 hrs by luciferase reporter gene assay. Type of series: functional, organism-based. Conditions: MHOM/IN/80/Dd8, J774.A1, 72 h. The gist of the method:
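J774A.1 macrophages (4 x 10^3/well) in RPMI-1640 with 10% FCS for 24 h, then infected with stationary-phase luciferase-expressing promastigotes (4 x 10^4/well). Non-internalized parasites washed off after 24 h. Compounds given as 7-point serial dilution from 100 µM for 72 h at 37°C. Steady-Glo luminescence read; IC50 from four-parameter Hill fit, mean of two independent experiments.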
In general terms: A reporter such as luciferase makes a cellular process visible.

With `OC/C=C/c1cc(N2CCOCC2)c2cc(Cl)c(F)cc2n1`, the Vd in [1] was determined as 7.54 L/kg. The clearance in [2] is 865 mL/min/kg. Further, the half-life in series [3] is 28.2 min. Further, the AUC(0-inf) in series [4] was 193 ng·h/mL. For the same compound, the AUC(0-t) in series [5] came out at 193 ng·h/mL; in series [6] it was 6.88 ng·h/mL. For the same compound, the Cmax in [7] amounted to 19.7 ng/mL; in series [8] it was 2230 ng/mL. The values for the Tmax in series [9] and in series [10] were 15 min and 4.8 min, respectively. Further, the Stability entry is “Unstable” in [11] and “Stable” in series [12]. In addition, the inhibition in vivo at 50 mg/kg in series [13] came out at 77.2%; in [14], 25.4%. Further, in [15], the bioavailability is 0.7%. For the same compound, the metabolised at 0.5 h, 1 µM in series [16] turned out to be 66%; in [17], 35%; in [18], 45%. Moreover, in series [19], the “Ratio CC50/IC50” value is listed as 187.5. The CC50 at 72 h in series [20] was 41.2 µM. The IC50 in [21] was determined as 0.22 µM.

The clearance is a measure of how efficiently the substance is removed, as volume per time. For orientation: AUC(0-inf) means the area under the concentration-time curve extrapolated to infinity. As a reminder, the AUC(0-t) is exposure summed from dosing to a finite time, without extrapolation to infinity. As a reminder, the Cmax is the highest concentration seen after dosing. For orientation: Tmax means the time at which the peak concentration occurs. Usually bioavailability stands for the share of a dose that reaches the circulation, judged against a reference dose that is usually intravenous. By CC50 is commonly meant the concentration that lowers cell viability or growth by half. The term IC50 denotes the concentration that inhibits the measured activity by half.
